Measured values from ChEMBL document CHEMBL1155733, “Flavonoid, iridoid, and lignan glycosides from Putoria calabrica” (J Nat Prod, 2001).
Activity calls are given as the source filed them. The calls are words filed in the database; no cut-off is given here.

How the values were obtained:
Homo sapiens = species: Homo sapiens; assay: Antioxidant activity assessed as radical scavenging activity in FMLP-stimulated human PMNC up to 30 uM by chemiluminescence assay; format: functional
How it was run: (§1)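 Human PMNs in HBSS (5 × 10⁶ cells/ml) preincubated 30 min at 37 °C with luminol (0.2 mM, as added) and test solution (ethanol stock diluted in HBSS). Stimulated with FMLP (0.5 μM, as added). Luminol-enhanced chemiluminescence recorded in cpm for 15 min at 37 °C. Area under the curve expressed as % of compound-free control; five measurements per concentration, averaged. Quercetin served as positive control.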

[1] = Antioxidant activity assessed as radical scavenging activity in FMLP-stimulated human PMNC by chemiluminescence assay; format: functional; how it was run: as §1

SMILES	Activity (Homo sapiens)	IC50 [1] [nM]
O=C1O[C@H]2C=C(CO)[C@H]3[C@H](O[C@@H]4O[C@H](CO)[C@@H](O)[C@H](O)[C@H]4O)OC=C1[C@H]32	inactive	
C[C@@H]1O[C@@H](O[C@H]2[C@H](Oc3c(-c4ccc(O)c(O)c4)oc4cc(O[C@@H]5O[C@H](CO)[C@@H](O)[C@H](O)[C@H]5O)cc(O)c4c3=O)OC[C@H](O)[C@@H]2O)[C@H](O)[C@H](O)[C@H]1O [CALABRICOSIDE A]		250
CC(=O)OCC1=C[C@H](O)[C@@H]2C(C(=O)O)=CO[C@@H](O[C@H]3O[C@@H](CO)[C@H](O)[C@@H](O)[C@@H]3O)[C@H]12	inactive	
O=C(O)C1=CO[C@@H](O[C@@H]2O[C@H](CO)[C@@H](O)[C@H](O)[C@H]2O)[C@@H]2C(CO)=CC[C@H]12	inactive	
O=c1c(O)c(-c2ccc(O)c(O)c2)oc2cc(O)cc(O)c12 [QUERCETIN]		500
O=C(O)C1=CO[C@@H](O[C@@H]2O[C@H](CO)[C@@H](O)[C@H](O)[C@H]2O)[C@@H]2C(CO)=C[C@@H](O)[C@H]12	inactive	
COc1cc(C[C@H]2CO[C@@H](c3ccc(O[C@@H]4O[C@H](CO)[C@@H](O)[C@H](O)[C@H]4O)c(OC)c3)[C@H]2CO)ccc1O[C@@H]1O[C@H](CO)[C@@H](O)[C@H](O)[C@H]1O	inactive	
CSC(=O)OCC1=C[C@@H]2OC(=O)C3=CO[C@@H](O[C@@H]4O[C@H](CO)[C@@H](O)[C@H](O)[C@H]4O)[C@H]1[C@@H]32	inactive	
CSC(=O)OCC1=C[C@H](O)[C@H]2C(C(=O)O)=CO[C@@H](O[C@@H]3O[C@@H](CO)[C@@H](O)[C@@H](O)[C@H]3O)[C@H]12	inactive	
C[C@@H]1O[C@@H](O[C@H]2[C@H](Oc3c(-c4ccc(O)c(O)c4)oc4cc(O[C@@H]5O[C@H](CO)[C@@H](O)[C@H](O)[C@H]5O)cc(O)c4c3=O)OC[C@H](O)[C@@H]2O)[C@H](O)[C@H](O)[C@H]1OC(=O)/C=C/c1ccc(O)c(O)c1 [CALABRICOSIDE B]		300
CC(=O)OCC1=C[C@@H]2OC(=O)C3=CO[C@@H](O[C@@H]4O[C@H](CO)[C@@H](O)[C@H](O)[C@H]4O)[C@H]1[C@@H]32	inactive	
COc1cc([C@H]2OC[C@H]3[C@@H]2CO[C@@H]3c2cc(OC)c(O[C@@H]3O[C@H](CO)[C@@H](O)[C@H](O)[C@H]3O)c(OC)c2)cc(OC)c1O[C@@H]1O[C@H](CO)[C@@H](O)[C@H](O)[C@H]1O	inactive	
